Experimental findings from PMC9087257 (The Journal of International Medical Research, 2022) are described below.

Structures are written as SMILES.

Data set [1] deals with E-cadherin. In words: Western blotting, E-cadherin level. In kind it is cell-based. Particulars: NCI-H460 cells, 48 h, Western blot. In a few lines: (§1)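 Western blot: NCI-H460 cells treated 48 h with three test-compound concentrations; 5 × 10^6 cells lysed in RIPA, run on SDS-PAGE and transferred to PVDF. Membranes blocked in 5% defatted milk. Anti-E-cadherin or anti-N-cadherin (1:10000) at 4°C for 12 h; anti-GAPDH (1:50000) 2 h at 25°C as internal control. ECL detection; bands quantified against the control group; mean ± SEM.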

Data set [2] has as its system TE-11, SK-BR-3, HO-8910, QGY-7701, SHG-44, HCC-44, COLO-320, SH-SY5Y and SW579 cells. In words: MTT cell viability, panel of nine cancer cell lines. The class given is cell-based. Particulars: 48 h.
The test system of data set [3] is NCI-H460 cells. In words: Wound healing assay. In kind it is cell-based. As to conditions: 75 nM, 150 nM and 300 nM, 48 h.
Data set [4] concerns NCI-H3122 cells. In words: MTT cell viability assay, NCI-H3122. In kind it is cell-based. As to conditions: Homo sapiens, NCI-H3122, read-out: IC50 against NCI-H3122 cells. Summed up:
(§2)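 MTT viability: cells grown in RPMI-1640 with 10% FBS and penicillin-streptomycin, seeded in 24-well plates and held 24 h at 37°C, 5% CO2. Test compound added over a range of concentrations: 48 h for the cancer-line panel; three treatment durations for NCI-H460, NCI-H3122, HCC-44 and BEAS2B. MTT added for 2 h at 37°C, formazan dissolved in DMSO with 30 min shaking, absorbance read. Mean ± SEM.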

Data set [5] concerns the target EGFR (Homo sapiens, UniProt P00533). In words: ELISA kinase assay, EGFR. The class given is biochemical. In a few lines: (§3)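 Tyrosine kinase ELISA: ATP in kinase reaction buffer, then test compound diluted in DMSO (DMSO as negative control). Reaction started by adding purified kinase and incubated 1 h at 37°C. Plate washed three times with 1 mM PBS (pH 7.5), then HRP-conjugated goat anti-mouse IgG added for 30 min at 37°C. Washed again and read by spectrophotometer.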

The target of data set [6] is TRKA (Homo sapiens, UniProt P04629). In words: ELISA kinase assay, TRKA. The class given is biochemical. In a few lines:
as §3
Background: In an ELISA, binding on a coated surface is turned into a signal by an enzyme label.

In data set [7] the test system is NCI-H460 xenograft. In words: NCI-H460 xenograft study. The class given is in vivo, BALB/c nude mice. Summed up:
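BALB/c nude mice (4 weeks, 18–21 g) carried NCI-H460 xenografts and were housed at 26–28°C on a 13 h/11 h light cycle. At tumour volume 100 mm3, mice were randomised, 5 per group, to water vehicle or 50 mg/kg test compound intragastrically every 3 days for 16 days. Tumours were then excised and weighed; heart, liver, spleen, lung and kidney taken for H&E.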

The target in data set [8] is FGFR1 (Homo sapiens, UniProt P11362). In words: ELISA kinase assay, FGFR1. In kind it is biochemical. In a few lines:
as §3

The test system of data set [9] is HCC-44 cells. In words: MTT cell viability assay, HCC-44. The class given is cell-based. As to conditions: for antiproliferative efficacy against HCC-44 cells: 48 h, MTT. Summed up:
as §2
For orientation: Tetrazolium assays rely on reduction of a dye to a coloured formazan, in cell work by metabolically active cells.

Data set [10] deals with PDGFRα (Homo sapiens, UniProt P16234). In words: ELISA kinase assay, PDGFRα. The class given is biochemical. Summed up:
as §3

The target in data set [11] is ALK (Homo sapiens, UniProt Q9UM73). In words: ELISA kinase assay, ALK. In kind it is biochemical. In a few lines: as §3
Data set [12] relates to NCI-H460 cells. In words: MTT cell viability assay, NCI-H460. The class given is cell-based. As to conditions: Homo sapiens, NCI-H460, read-out: IC50 against NCI-H460 cells. In a few lines:
as §2

The target in data set [13] is c-Met kinase (Homo sapiens, UniProt P08581). In words: ELISA kinase assay, c-Met. The class given is biochemical.
Data set [14] concerns NCI-H460 cells. In words: Transwell migration assay. Particulars: 48 h. In kind it is cell-based. In a few lines:
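Transwell migration with NCI-H460 cells, at three test-compound concentrations. Cells seeded in the upper chamber in serum-free RPMI-1640; lower chamber held RPMI-1640 with 10% FBS. After 48 h at 37°C, 5% CO2, cells were fixed and haematoxylin-stained, and migrated cells were counted.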

Data set [15] is described as follows: MTT cytotoxicity against normal cells BEAS2B. The class given is cell-based. Particulars: human, BEAS2B cells (normal human epithelium cells). In a few lines:
as §2

For data set [16], the system named is N-cadherin. In words: Western blotting, N-cadherin level. Particulars: NCI-H460 cells, 48 h, Western blot. In kind it is cell-based. In a few lines:
as §1

c-Met kinase, sequence (P08581 25-1390): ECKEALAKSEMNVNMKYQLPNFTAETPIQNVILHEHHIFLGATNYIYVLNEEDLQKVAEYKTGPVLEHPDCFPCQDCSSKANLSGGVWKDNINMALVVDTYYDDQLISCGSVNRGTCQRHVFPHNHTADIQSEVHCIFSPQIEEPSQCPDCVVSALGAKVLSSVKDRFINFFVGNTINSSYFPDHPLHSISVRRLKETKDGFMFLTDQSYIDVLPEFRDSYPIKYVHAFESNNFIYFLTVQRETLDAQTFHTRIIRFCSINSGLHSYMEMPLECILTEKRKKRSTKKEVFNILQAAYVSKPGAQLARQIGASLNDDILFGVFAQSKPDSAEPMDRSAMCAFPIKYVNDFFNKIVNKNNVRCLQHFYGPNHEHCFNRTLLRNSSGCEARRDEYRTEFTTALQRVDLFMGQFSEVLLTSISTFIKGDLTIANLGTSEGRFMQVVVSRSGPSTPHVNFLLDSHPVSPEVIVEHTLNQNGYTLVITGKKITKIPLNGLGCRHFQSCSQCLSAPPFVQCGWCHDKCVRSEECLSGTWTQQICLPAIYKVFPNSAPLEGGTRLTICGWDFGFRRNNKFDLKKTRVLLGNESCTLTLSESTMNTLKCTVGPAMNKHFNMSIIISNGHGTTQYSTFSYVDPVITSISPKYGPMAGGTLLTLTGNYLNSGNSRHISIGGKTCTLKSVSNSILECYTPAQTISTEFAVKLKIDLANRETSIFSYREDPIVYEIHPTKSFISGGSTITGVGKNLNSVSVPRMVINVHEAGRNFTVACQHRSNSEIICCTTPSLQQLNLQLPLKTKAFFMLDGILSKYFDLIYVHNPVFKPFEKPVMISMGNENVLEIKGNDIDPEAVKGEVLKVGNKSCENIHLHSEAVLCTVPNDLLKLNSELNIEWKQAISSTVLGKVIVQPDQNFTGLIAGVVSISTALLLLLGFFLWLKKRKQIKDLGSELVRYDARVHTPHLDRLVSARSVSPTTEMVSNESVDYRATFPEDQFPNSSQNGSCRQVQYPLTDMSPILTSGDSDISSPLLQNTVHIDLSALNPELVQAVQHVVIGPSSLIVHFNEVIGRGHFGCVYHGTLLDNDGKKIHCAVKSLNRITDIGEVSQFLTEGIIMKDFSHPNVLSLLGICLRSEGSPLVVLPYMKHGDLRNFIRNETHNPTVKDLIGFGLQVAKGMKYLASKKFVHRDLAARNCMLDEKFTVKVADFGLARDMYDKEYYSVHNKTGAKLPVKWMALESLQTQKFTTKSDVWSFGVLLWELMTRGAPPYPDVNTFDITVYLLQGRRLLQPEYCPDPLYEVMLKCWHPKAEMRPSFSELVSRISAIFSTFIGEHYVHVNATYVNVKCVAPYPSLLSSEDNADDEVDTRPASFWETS
FGFR1, sequence (P11362 22-822): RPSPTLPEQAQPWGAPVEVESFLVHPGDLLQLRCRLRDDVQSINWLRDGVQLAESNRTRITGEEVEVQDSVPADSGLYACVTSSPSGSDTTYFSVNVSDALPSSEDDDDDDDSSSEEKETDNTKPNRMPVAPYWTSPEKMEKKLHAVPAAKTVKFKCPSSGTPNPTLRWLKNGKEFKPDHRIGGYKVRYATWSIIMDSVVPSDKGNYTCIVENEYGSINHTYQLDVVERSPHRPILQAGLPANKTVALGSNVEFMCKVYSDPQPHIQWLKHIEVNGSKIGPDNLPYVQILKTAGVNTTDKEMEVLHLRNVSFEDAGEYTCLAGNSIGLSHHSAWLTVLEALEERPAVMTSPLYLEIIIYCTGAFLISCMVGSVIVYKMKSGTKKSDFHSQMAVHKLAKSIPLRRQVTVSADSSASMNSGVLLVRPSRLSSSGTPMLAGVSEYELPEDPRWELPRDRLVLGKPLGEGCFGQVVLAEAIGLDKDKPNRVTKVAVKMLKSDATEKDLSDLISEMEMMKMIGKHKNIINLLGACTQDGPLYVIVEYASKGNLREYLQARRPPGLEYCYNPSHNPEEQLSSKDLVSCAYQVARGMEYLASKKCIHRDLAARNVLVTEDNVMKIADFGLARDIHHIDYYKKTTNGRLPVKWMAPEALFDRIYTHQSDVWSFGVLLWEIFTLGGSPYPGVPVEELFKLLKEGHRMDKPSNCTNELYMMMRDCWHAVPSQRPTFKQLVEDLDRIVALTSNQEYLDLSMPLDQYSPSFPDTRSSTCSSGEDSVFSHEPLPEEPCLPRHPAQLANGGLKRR
PDGFRα, sequence (P16234 24-1089): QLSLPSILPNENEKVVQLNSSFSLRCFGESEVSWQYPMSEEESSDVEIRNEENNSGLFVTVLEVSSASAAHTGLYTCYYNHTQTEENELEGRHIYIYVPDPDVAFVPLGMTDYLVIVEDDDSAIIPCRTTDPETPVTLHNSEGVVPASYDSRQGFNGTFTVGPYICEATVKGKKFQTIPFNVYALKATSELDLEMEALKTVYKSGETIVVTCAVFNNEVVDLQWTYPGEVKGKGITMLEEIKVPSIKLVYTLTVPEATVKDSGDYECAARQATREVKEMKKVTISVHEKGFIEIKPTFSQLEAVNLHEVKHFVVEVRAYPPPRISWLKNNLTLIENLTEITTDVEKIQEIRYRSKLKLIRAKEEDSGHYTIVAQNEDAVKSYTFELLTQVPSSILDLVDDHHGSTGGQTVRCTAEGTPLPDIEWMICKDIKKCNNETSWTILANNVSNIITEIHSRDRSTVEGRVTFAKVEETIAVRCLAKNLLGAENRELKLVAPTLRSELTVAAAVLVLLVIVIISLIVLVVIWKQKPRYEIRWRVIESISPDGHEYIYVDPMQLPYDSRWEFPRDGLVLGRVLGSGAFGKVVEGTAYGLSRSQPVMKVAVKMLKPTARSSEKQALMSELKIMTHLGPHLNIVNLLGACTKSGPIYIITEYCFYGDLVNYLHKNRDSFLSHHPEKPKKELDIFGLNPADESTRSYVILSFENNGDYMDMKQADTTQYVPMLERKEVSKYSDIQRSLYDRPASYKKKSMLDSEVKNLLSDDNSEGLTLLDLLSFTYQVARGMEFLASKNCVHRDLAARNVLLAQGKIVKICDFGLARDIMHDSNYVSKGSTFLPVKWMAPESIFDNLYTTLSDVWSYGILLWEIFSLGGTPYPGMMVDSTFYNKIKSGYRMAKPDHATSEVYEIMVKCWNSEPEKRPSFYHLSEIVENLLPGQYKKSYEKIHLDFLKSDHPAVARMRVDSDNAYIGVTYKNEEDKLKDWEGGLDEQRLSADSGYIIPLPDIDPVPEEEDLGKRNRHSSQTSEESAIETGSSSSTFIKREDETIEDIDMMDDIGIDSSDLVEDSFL
EGFR, sequence (P00533 25-1210): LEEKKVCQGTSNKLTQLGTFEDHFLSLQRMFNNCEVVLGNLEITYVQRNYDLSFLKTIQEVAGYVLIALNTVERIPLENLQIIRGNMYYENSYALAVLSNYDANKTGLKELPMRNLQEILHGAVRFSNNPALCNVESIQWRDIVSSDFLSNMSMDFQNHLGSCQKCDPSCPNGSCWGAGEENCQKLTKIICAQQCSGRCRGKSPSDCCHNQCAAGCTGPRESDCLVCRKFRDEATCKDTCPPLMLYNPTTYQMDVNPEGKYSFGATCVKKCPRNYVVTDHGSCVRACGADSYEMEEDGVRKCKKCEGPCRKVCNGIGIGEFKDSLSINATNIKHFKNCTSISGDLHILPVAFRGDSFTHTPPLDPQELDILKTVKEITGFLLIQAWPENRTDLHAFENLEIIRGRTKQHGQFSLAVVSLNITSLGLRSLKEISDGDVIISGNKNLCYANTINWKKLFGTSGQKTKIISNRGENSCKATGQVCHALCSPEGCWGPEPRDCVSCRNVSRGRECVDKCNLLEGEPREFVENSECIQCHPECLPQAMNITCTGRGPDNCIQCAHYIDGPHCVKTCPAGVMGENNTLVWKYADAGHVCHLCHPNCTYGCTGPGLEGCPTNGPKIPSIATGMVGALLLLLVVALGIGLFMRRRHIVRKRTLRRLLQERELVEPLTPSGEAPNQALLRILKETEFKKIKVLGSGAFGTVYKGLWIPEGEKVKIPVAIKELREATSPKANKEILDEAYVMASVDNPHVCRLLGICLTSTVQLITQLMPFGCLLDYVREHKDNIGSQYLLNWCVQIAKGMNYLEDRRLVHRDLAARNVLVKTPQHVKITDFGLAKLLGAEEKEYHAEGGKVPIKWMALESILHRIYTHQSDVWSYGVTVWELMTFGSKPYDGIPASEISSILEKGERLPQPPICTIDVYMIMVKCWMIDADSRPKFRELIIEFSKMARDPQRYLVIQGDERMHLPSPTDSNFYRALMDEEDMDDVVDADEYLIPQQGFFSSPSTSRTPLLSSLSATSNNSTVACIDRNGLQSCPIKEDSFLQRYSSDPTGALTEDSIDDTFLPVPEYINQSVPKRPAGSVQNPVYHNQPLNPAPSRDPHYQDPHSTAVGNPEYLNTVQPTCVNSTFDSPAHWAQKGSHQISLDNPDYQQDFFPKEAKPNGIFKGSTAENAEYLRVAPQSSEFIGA

On to `O=C(/C=C/c1ccc(Br)cc1)c1ccc(OCCCSc2nncs2)cc1` [ZW97, (E)-1-(4-(3-((1,3,4-thiadiazol-2-yl)thio)propoxy)phenyl)-3-(4-bromophenyl)prop-2-en-1-one], for which the “level of E-cadherin” value in data set [1] is given as “upregulated”. In data set [2], the “antiproliferative activity in nine cancer cell lines” value was “antiproliferative activity against all nine cancer cell lines”. For the same molecule, the wound healing entry in [3] is “inhibited the wound healing in a concentration dependent manner”. Moreover, the 50% inhibitory concentration (IC50) (usually the concentration needed to halve the response being measured) in data set [4] was 1.17 µM; in [5], over 1.5 µM; in data set [6] it was over 1.5 µM; in data set [8] it was over 1.5 µM; in data set [9] (Homo sapiens, HCC44, read-out: IC50 against HCC-44 cells) it was 2.06 µM; in data set [10], over 1.5 µM. Besides, the IC50 in data set [11] is over 1.5 µM; in [12], 0.15 µM; in data set [13] it was 0.02796 ± 0.00014 µM; in data set [15], over 64 µM. Further, in data set [7] (50 mg/kg intragastric for 16 days), the subcutaneous tumour growth entry is “suppressed NCI-H460 subcutaneous tumour growth”. The mouse body weight result in data set [7] (50 mg/kg intragastric for 16 days, compared with control) is recorded as “did not significantly decrease the mouse body weight”. In addition, the “inhibitory rate (tumour weight)” value in data set [7] (day 16, 50 mg/kg intragastric once every 3 days, versus vehicle group) turned out to be 61.58%. Moreover, the “antiproliferative efficacy against HCC-44 cells” value in [9] (4 μM) was “approximately 65.7%”; in data set [9] (8 μM), about 88.3%. Besides, the “cell migration (transwell)” value in [14] is listed as “hindered NCI-H460 cell migration”. For the same molecule, the “level of N-cadherin” value in [16] is “downregulated”.
